Laboratory results: ChEMBL document CHEMBL2029280, “3-fluoro- and 3,3-difluoro-3,4-dideoxy-KRN7000 analogues as new potent immunostimulator agents: total synthesis and biological evaluation in human invariant natural killer T cells and mice” (2012)
Active and inactive are the calls of the source. The rule behind the calls is not given here.

What was measured:
[1] = system: MAD11; test: Activation of Hela cell expressing human CD1D-TCR in human MAD11 cells assessed as TH1-mediated TNFalpha secretion after 6 hrs relative to control; assay type: cell-based
In short: (§1)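 Human CD1d-transduced HeLa or Namalwa cells, 30000/well, incubated overnight at 37 °C with graded glycolipid (DMSO), washed twice, then cocultured 6 h at 37 °C with 15000 Vα24+/Vβ11+ human iNKT cells in RPMI without IL-2. TNF-α in cell-free supernatant measured by WEHI 164 cytotoxicity (MTT). No-glycolipid background subtracted. Mean of triplicates; at least 3 experiments.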

[2] = system: Namalwa; test: Activation of Namalwa cell expressing CD1D-TCR in human MAD11 cells assessed as TH1-mediated TNFalpha secretion after 6 hrs relative to control; assay type: cell-based; in short: as §1
[3] = system: MAD11; test: Activation of Hela cell expressing human CD1D-TCR in human MAD11 cells assessed as TH1-mediated IFN-gamma secretion after 6 hrs by ELISA relative to KRN7000; assay type: cell-based
In short: (§2)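 APCs (hCD1d-transduced HeLa or Namalwa) plated 30000/well, loaded overnight at 37 °C with glycolipid titration in DMSO, washed twice. Vα24/Vβ11-sorted human iNKT line (15000 cells, no IL-2) added for 6 h at 37 °C. Supernatant IFN-γ measured by ELISA. No-glycolipid background subtracted. Mean of triplicates, SD shown. KRN7000 reference; untransduced APCs as negative control.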

[4] = system: Namalwa; test: Activation of Namalwa cell expressing CD1D-TCR in human MAD11 cells assessed as TH2-mediated IL-13 secretion after 48 hrs by ELISA relative to KRN7000; assay type: functional, cell-based
In short: (§3)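 The hCD1d-transduced HeLa or Namalwa presenting cells were plated at 7500/well and pulsed overnight at 37 °C with increasing glycolipid concentrations in DMSO, then washed. 15000 sorted human iNKT cells were added without IL-2 for 48 h at 37 °C. IL-13 in supernatant was measured by ELISA, minus background without glycolipid. Triplicate mean ± SD, with KRN7000 as reference.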

[5] = system: MAD11; test: Activation of Hela cell expressing human CD1D-TCR in human MAD11 cells assessed as TH2-mediated IL-13 secretion after 48 hrs by ELISA relative to KRN7000; assay type: functional, cell-based; in short: as §3
[6] = system: Namalwa; test: Activation of Namalwa cell expressing CD1D-TCR in human MAD11 cells assessed as TH1-mediated IFN-gamma secretion after 6 hrs by ELISA relative to KRN7000; assay type: cell-based; in short: as §2
[7] = system: Mus musculus; test: Induction of CD1D-TCR-dependent NKT cell activation in C57BL/6J mouse assessed as IL-4 production at 100 ug/kg, ip relative to KRN7000; assay type: functional
In short: (§4)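 Female C57BL/6J mice, 6–8 weeks old, given 100 μg/kg glycolipid ip in 0.1 mL of 10% DMSO in 0.9% NaCl. Sera collected at several time points after injection; six mice per time point. Serum IFN-γ, IL-4 and TNF-α measured by ELISA. Time courses compared as area under the curve against KRN7000.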

[8] = system: Mus musculus; test: Induction of CD1D-TCR-dependent NKT cell activation in C57BL/6J mouse assessed as TNF-alpha production at 100 ug/kg, ip relative to KRN7000; assay type: functional; in short: as §4
[9] = system: Mus musculus; test: Induction of CD1D-TCR-dependent NKT cell activation in C57BL/6J mouse assessed as ratio of IFNgamma/IL-4 production at 100 ug/kg, ip relative to KRN7000; assay type: functional
In short: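 Female C57BL/6J mice, 6–8 weeks old, received 100 μg/kg ip in 0.1 mL of 10% DMSO/0.9% NaCl. Serial serum samples were taken, six mice per time point. IFN-γ and IL-4 were measured by ELISA, and the ratio of AUC IFN-γ to AUC IL-4 was computed.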

[10] = system: Mus musculus; test: Induction of CD1D-TCR-dependent NKT cell activation in C57BL/6J mouse assessed as IFN-gamma production at 100 ug/kg, ip measured after 8 hrs relative to KRN7000; assay type: functional; in short: as §4
[11] = system: Mus musculus; test: Induction of CD1D-TCR-dependent NKT cell activation in C57BL/6J mouse assessed as IFN-gamma production at 100 ug/kg, ip relative to KRN7000; assay type: functional; in short: as §4

Row | SMILES | Activity [1] | Activity [2] | Activity [3] | Activity [4] | Activity [5] | Activity [6] | Ratio [7] | Activity [8] [%] | Ratio [9] | Activity [10] | Activity [11] [%]
1 | CCCCCCCCCCCCCCCCCCCCCCCCCC(=O)N[C@@H](CO[C@H]1O[C@H](CO)[C@H](O)[C@H](O)[C@H]1O)[C@H](O)[C@H](O)CCCCCCCCCCCCCC | Active | Active | Active | Active | Active | Active |  |  |  |  | 
2 | CCCCCCCCCCCCCCCCCCCCCCCCCC(=O)N[C@@H](CO[C@H]1O[C@H](CO)[C@H](O)[C@H](O)[C@H]1O)[C@H](F)CCCCCCCCCCCCCC | Active | Active | Active | Active | Active | Active | 0.35 | 23 | 0.78 | 30% | 
3 | CCCCCCCCCCCCCCCCCCCCCCCCCC(=O)N[C@H](CCCCCCCCCCCCCCC)CO[C@H]1O[C@H](CO)[C@H](O)[C@H](O)[C@H]1O | Active | Active | Active | Active | Active | Active | 0.35 | 40 | 1.86 |  | 70
4 | CCCCCCCCCCCCCCCCCCCCCCCCCC(=O)N[C@@H](CO[C@H]1O[C@H](CO)[C@H](O)[C@H](O)[C@H]1O)C(F)(F)CCCCCCCCCCCCCCC | Active | Active | Active | Active | Active | Active | 0.35 | 32 | 1.31 | Active | 
